{"source": "paper PMC3986664", "about": "(Molecular Metabolism, 2014)", "key": {"[1]": {"assay": "Measure of maximum solubility", "assay_type": "physicochemical", "settings": "pH 7.4, 10 mM Tris, 4 °C, 48 h, saturated solution, UV 280 nm, single point", "outline": "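Saturated peptide solutions made in 10 mM Tris base, pH adjusted to 7.4, held 48 h at 4 °C and at ambient temperature, then pH re-measured. Serially diluted until no visible precipitate and UV absorbance became linear.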"}, "[2]": {"assay": "Long-term stability study, alkaline RP-HPLC", "assay_type": "physicochemical"}}, "note": "Where a SMILES comes first, the peptide text is derived from it. [ ]: non-standard residue; d: D form. Aib = CC(C)(N)C(=O)O", "data": [{"smiles": "CSCC[C@H](NC(=O)[C@H](CC(C)C)NC(=O)[C@H](Cc1c[nH]c2ccccc12)NC(=O)[C@H](CCC(N)=O)NC(=O)[C@@H](NC(=O)[C@H](Cc1ccccc1)NC(=O)[C@H](CC(=O)O)NC(=O)[C@H](CCC(N)=O)NC(=O)[C@H](C)NC(=O)[C@H](CCCNC(=N)N)NC(=O)[C@H](CCCNC(=N)N)NC(=O)[C@H](CO)NC(=O)[C@H](CC(=O)O)NC(=O)[C@H](CC(C)C)NC(=O)[C@H](Cc1ccc(O)cc1)NC(=O)[C@H](CCCCN)NC(=O)[C@H](CO)NC(=O)[C@H](Cc1ccc(O)cc1)NC(=O)[C@H](CC(=O)O)NC(=O)[C@H](CO)NC(=O)[C@@H](NC(=O)[C@H](Cc1ccccc1)NC(=O)[C@@H](NC(=O)CNC(=O)[C@H](CCC(N)=O)NC(=O)[C@H](CO)NC(=O)[C@@H](N)Cc1c[nH]cn1)[C@@H](C)O)[C@@H](C)O)C(C)C)C(=O)N[C@@H](CC(=O)O)C(=O)N[C@@H](CCC(=O)O)C(=O)O", "note": "[Asp28,Glu29]", "values": [{"measurement": "Apparent solubility relative to Asp28", "setting": "[1]", "result": "doubling in apparent peptide solubility"}]}, {"smiles": "CSCC[C@H](NC(=O)[C@H](CC(C)C)NC(=O)[C@H](Cc1c[nH]c2ccccc12)NC(=O)[C@H](CCC(N)=O)NC(=O)[C@@H](NC(=O)[C@H](Cc1ccccc1)NC(=O)[C@H](CC(=O)O)NC(=O)[C@H](CCC(N)=O)NC(=O)[C@H](C)NC(=O)[C@H](CCCNC(=N)N)NC(=O)[C@H](CCCNC(=N)N)NC(=O)C(C)(C)NC(=O)[C@H](CC(=O)O)NC(=O)[C@H](CC(C)C)NC(=O)[C@H](Cc1ccc(O)cc1)NC(=O)[C@H](CCCCN)NC(=O)[C@H](CO)NC(=O)[C@H](Cc1ccc(O)cc1)NC(=O)[C@H](CC(=O)O)NC(=O)[C@H](CO)NC(=O)[C@@H](NC(=O)[C@H](Cc1ccccc1)NC(=O)[C@@H](NC(=O)CNC(=O)[C@H](CCC(N)=O)NC(=O)[C@H](CO)NC(=O)[C@@H](N)Cc1c[nH]cn1)[C@@H](C)O)[C@@H](C)O)C(C)C)C(=O)N[C@@H](CC(=O)O)C(=O)N[C@@H](CCC(=O)O)C(=O)O", "note": "[IUB75] (H-HSQGTFTSDYSKYLD[Aib]RRAQDFVQWLMDE-OH)", "values": [{"measurement": "Difference in stability at six months between Asp28 and IUB75 (Δ1)", "setting": "[2]; Figure 8, trend-line of degradation slopes", "result": 40, "unit": "%"}, {"measurement": "Stability relative to Asp28", "setting": "[2]; same pH and ambient temperature, six month study", "result": "approximately twice as stable"}, {"measurement": "Total degradation", "setting": "[2]; six months, ambient temperature, 1 mg/ml, 20 mM Tris, 0.1% SDS, pH 8.6", "result": "more than 20%"}]}]}
